Source: ChEMBL document CHEMBL1151987, “Glionitrin A, an antibiotic-antitumor metabolite derived from competitive interaction between abandoned mine microbes” (J Nat Prod, 2009)
≈ marks a conversion by molar mass, not a printed value. Each block holds one compound with its values, some of them ahead of it.

Assays:
Trichophyton rubrum = test: Antifungal activity against Trichophyton rubrum IFO 9185; assay type: functional
Micrococcus luteus = test: Antibacterial activity against Micrococcus luteus IFC 12708; assay type: functional
Staphylococcus aureus [1] = test: Antibacterial activity against methicillin-resistant Staphylococcus aureus ATCC 700787; assay type: functional
Staphylococcus aureus [2] = test: Antibacterial activity against methicillin-resistant Staphylococcus aureus ATCC 43300; assay type: functional
Staphylococcus aureus [3] = test: Antibacterial activity against methicillin-resistant Staphylococcus aureus ATCC 700788; assay type: functional
[4] = system: Salmonella enterica subsp. enterica; test: Antibacterial activity against Salmonella Typhimurium ATCC 14028; assay type: functional, Salmonella enterica subsp. enterica serovar Typhimurium
Bacillus subtilis = test: Antibacterial activity against Bacillus subtilis ATCC 6633; assay type: functional
Proteus vulgaris = test: Antibacterial activity against Proteus vulgaris ATCC 3851; assay type: functional
DU-145 = test: Cytotoxicity against human DU145 cells; assay type: functional, cell-based
In short: (§1)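 Cell proliferation inhibition measured by MTT assay; the value is reported as IC50 in µM.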

AGS = test: Cytotoxicity against human AGS cells; assay type: functional, cell-based; in short: as §1
HepG2 = test: Cytotoxicity against human HepG2 cells; assay type: functional, cell-based; in short: as §1
Aspergillus fumigatus = test: Antifungal activity against Aspergillus fumigatus HIC 6094; assay type: functional
HCT-116 = test: Cytotoxicity against human HCT116 cells; assay type: functional, cell-based; in short: as §1
A549 = test: Cytotoxicity against human A549 cells; assay type: functional, cell-based; in short: as §1
MCF7 = test: Cytotoxicity against human MCF7 cells; assay type: functional, cell-based; in short: as §1

- MIC (Trichophyton rubrum): 1.56 µg/mL (≈ 1.69 µM)
Compound: C[C@@H]1[C@H](O)[C@@H](C)/C=C/C=C/C=C/C=C/C=C/C=C/C=C/[C@H](O[C@@H]2O[C@H](C)[C@@H](O)[C@H](N)[C@@H]2O)C[C@@H]2O[C@](O)(C[C@@H](O)C[C@@H](O)[C@H](O)CC[C@@H](O)C[C@@H](O)CC(=O)O[C@H]1C)C[C@H](O)[C@H]2C(=O)O [AMPHOTERICIN B]

Compound: CC1(C)S[C@@H]2[C@H](NC(=O)[C@H](N)c3ccccc3)C(=O)N2[C@H]1C(=O)O [AMPICILLIN]
- MIC (Micrococcus luteus): 0.78 µg/mL (≈ 2.23 µM)
- MIC (Staphylococcus aureus [1]): 12.5 µg/mL (≈ 35.8 µM)
- MIC (Staphylococcus aureus [2]): 12.5 µg/mL (≈ 35.8 µM)
- MIC (Staphylococcus aureus [3]): 25 µg/mL (≈ 71.5 µM)
- MIC [4]: 12.5 µg/mL (≈ 35.8 µM)
- MIC (Bacillus subtilis): 3.13 µg/mL (≈ 8.96 µM)
- MIC (Proteus vulgaris): 1.56 µg/mL (≈ 4.46 µM)

Compound: CN1C(=O)[C@@]23Cc4ccc([N+](=O)[O-])cc4N2C(=O)[C@@]1(CO)SS3 [GLIONITRIN A]
- IC50 (DU-145): 240 nM
- IC50 (AGS): 450 nM
- IC50 (HepG2): 2300 nM
- MIC (Micrococcus luteus): 0.78 µg/mL (≈ 2.21 µM)
- MIC (Aspergillus fumigatus): 12.5 µg/mL (≈ 35.4 µM)
- IC50 (HCT-116): 820 nM
- MIC (Staphylococcus aureus [1]): 0.78 µg/mL (≈ 2.21 µM)
- MIC (Trichophyton rubrum): 12.5 µg/mL (≈ 35.4 µM)
- MIC (Staphylococcus aureus [2]): 0.78 µg/mL (≈ 2.21 µM)
- MIC (Staphylococcus aureus [3]): 0.78 µg/mL (≈ 2.21 µM)
- MIC [4]: 3.13 µg/mL (≈ 8.86 µM)
- IC50 (A549): 550 nM
- IC50 (MCF7): 2000 nM
- MIC (Bacillus subtilis): 6.25 µg/mL (≈ 17.7 µM)
- MIC (Proteus vulgaris): 3.13 µg/mL (≈ 8.86 µM)
